As a reminder, the MIC is the least concentration at which growth counts as inhibited. Broadly, the MIC50 is an inhibitory concentration at the 50% level, which refers to growth in some studies and to a panel of isolates in others. High values mean lower susceptibility, low ones higher susceptibility. For orientation: MIC90 means an inhibitory concentration at the 90% level, which refers to growth in some studies and to a panel of isolates in others. A higher MIC90 goes with lower susceptibility.

These results are taken from ChEMBL document CHEMBL1141140, “Antifungal agents. 11. N-substituted derivatives of 1-[(aryl)(4-aryl-1H-pyrrol-3-yl)methyl]-1H-imidazole: synthesis, anti-Candida activity, and QSAR studies” (2005).

Molecules are shown by their SMILES. Values after ≈ are worked out from the molar mass of the structure shown.

What all share (type): functional
Assay [1] has as its system Candida albicans. Description: In vitro minimal inhibitory concentration against Candida albicans with percentage of resistant strains %R = 33.33 (MIC > 64 ug/mL) at a range of 0.25-2 ug/mL.
Assay [2] concerns Candida albicans. Description: In vitro concentration causing 50% inhibition of Candida albicans with percentage of resistant strains %R = 33.33 (MIC > 64 ug/mL) at a range of 0.25-2 ug/mL.
For assay [3], the system named is Candida albicans. Description: In vitro concentration causing 90% inhibition of Candida albicans with percentage of resistant strains %R = 33.33 (MIC > 64 ug/mL) at a range of 0.25-2 ug/mL.
The test system of assay [4] is Candida albicans. Description: Ratio of the in vitro minimal inhibitory to that of bifonazole against Candida albicans (MIC(compound)/MIC(bifonazole)). An outline of the steps:
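Broth microdilution per NCCLS M27-A2 against 12 Candida albicans strains (AIDS oropharyngeal, HIV vulvovaginitis isolates, ATCC 24433 and 20891, lab strains 3153 and CA2). Inoculum ~10^4 cells/mL in RPMI 1640, pH 7.0; DMSO stocks 6.4 mg/mL, twofold dilutions 0.016–64 μg/mL; read at 24 h, 28 °C, no visible growth. Mean MIC over strains converted to μmol/mL, divided by bifonazole MIC.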

Assay [5] concerns Candida albicans. Put plainly: In vitro minimal inhibitory concentration against Candida albicans with percentage of resistant strains %R = 33.33 (MIC > 64 ug/mL) at a range of 0.25-0.5 ug/mL.
The subject of assay [6] is Candida albicans. Description: In vitro concentration causing 50% inhibition of Candida albicans with percentage of resistant strains %R = 33.33 (MIC > 64 ug/mL) at a range of 0.25-0.5 ug/mL.
The subject of assay [7] is Candida albicans. Description: In vitro concentration causing 90% inhibition of Candida albicans with percentage of resistant strains %R = 33.33 (MIC > 64 ug/mL) at a range of 0.25-0.5 ug/mL.
Assay [8] deals with Candida albicans. Description: In vitro minimal inhibitory concentration against Candida albicans with percentage of resistant strains %R = 66 (MIC > 64 ug/mL) at a range of 2-8 ug/mL.
Assay [9] deals with Candida albicans. Put plainly: In vitro concentration causing 50% inhibition of Candida albicans with percentage of resistant strains %R = 66 (MIC > 64 ug/mL) at a range of 2-8 ug/mL.
Assay [10] has as its system Candida albicans. Put plainly: In vitro concentration causing 90% inhibition of Candida albicans with percentage of resistant strains %R = 66 (MIC > 64 ug/mL) at a range of 2-8 ug/mL.
Assay [11] relates to Candida albicans. Description: In vitro minimal inhibitory concentration against Candida albicans with percentage of resistant strains %R = 50 (MIC > 64 ug/mL) at a range of 2-4 ug/mL.
The subject of assay [12] is Candida albicans. Put plainly: In vitro concentration causing 50% inhibition of Candida albicans with percentage of resistant strains %R = 50 (MIC > 64 ug/mL) at a range of 2-4 ug/mL.
In assay [13] the test system is Candida albicans. Put plainly: In vitro concentration causing 90% inhibition of Candida albicans with percentage of resistant strains %R = 50 (MIC > 64 ug/mL) at a range of 2-4 ug/mL.
The test system of assay [14] is Candida albicans. Description: In vitro minimal inhibitory concentration against Candida albicans with percentage of resistant strains %R = 0 (MIC > 64 ug/mL) at a range of 0.062-2 ug/mL.
Assay [15] concerns Candida albicans. Put plainly: In vitro concentration causing 50% inhibition of Candida albicans with percentage of resistant strains %R = 0 (MIC > 64 ug/mL) at a range of 0.062-2 ug/mL.
Assay [16] has as its system Candida albicans. Put plainly: In vitro concentration causing 90% inhibition of Candida albicans with percentage of resistant strains %R = 0 (MIC > 64 ug/mL) at a range of 0.062-2 ug/mL.
Assay [17] relates to Candida albicans. Put plainly: In vitro minimal inhibitory concentration against Candida albicans with percentage of resistant strains %R = 36 (MIC > 64 ug/mL) at a range of 0.5-2 ug/mL.
Assay [18] has as its system Candida albicans. Put plainly: In vitro concentration causing 50% inhibition of Candida albicans with percentage of resistant strains %R = 36 (MIC > 64 ug/mL) at a range of 0.5-2 ug/mL.
In assay [19] the test system is Candida albicans. Put plainly: In vitro concentration causing 90% inhibition of Candida albicans with percentage of resistant strains %R = 36 (MIC > 64 ug/mL) at a range of 0.5-2 ug/mL.
Assay [20] has as its system Candida albicans. Description: In vitro minimal inhibitory concentration against Candida albicans with percentage of resistant strains %R = 25 (MIC > 64 ug/mL) at a range of 0.5-2 ug/mL.
The test system of assay [21] is Candida albicans. Description: In vitro concentration causing 50% inhibition of Candida albicans with percentage of resistant strains %R = 25 (MIC > 64 ug/mL) at a range of 0.5-2 ug/mL.
The test system of assay [22] is Candida albicans. Put plainly: In vitro concentration causing 90% inhibition of Candida albicans with percentage of resistant strains %R = 25 (MIC > 64 ug/mL) at a range of 0.5-2 ug/mL.
The test system of assay [23] is Candida albicans. Put plainly: In vitro minimal inhibitory concentration against Candida albicans with percentage of resistant strains %R = 66 (MIC > 64 ug/mL) at a range of 0.25-2 ug/mL.
In assay [24] the test system is Candida albicans. Put plainly: In vitro concentration causing 50% inhibition of Candida albicans with percentage of resistant strains %R = 66 (MIC > 64 ug/mL) at a range of 0.25-2 ug/mL.
Assay [25] relates to Candida albicans. Description: In vitro concentration causing 90% inhibition of Candida albicans with percentage of resistant strains %R = 66 (MIC > 64 ug/mL) at a range of 0.25-2 ug/mL.

With `Cc1ccc(C(c2cn(C)cc2-c2ccc(Cl)c(Cl)c2)n2ccnc2)cc1` (configuration not stated), in the assay with Candida albicans [1], the MIC was 0.87 µg/mL (≈ 2.2 µM). In the assay on Candida albicans [2], this molecule had an MIC50 of 0.5 µg/mL (≈ 1.26 µM). The MIC90 with Candida albicans [3] came out at 2 µg/mL (≈ 5.05 µM). The Ratio in the assay on Candida albicans [4] came out at 0.19.

Turning to `Clc1ccc(-c2c[nH]cc2C(c2ccc(Cl)cc2Cl)n2ccnc2)cc1` (configuration not stated), the MIC with Candida albicans [5] came to 4.2 µg/mL (≈ 10.4 µM). The molecule further displayed an MIC50 in the assay with Candida albicans [6] of 0.25 µg/mL (≈ 0.621 µM). For the same molecule, the Ratio in the assay on Candida albicans [4] is recorded as 0.92. Moreover, the MIC90 with Candida albicans [7] is 0.5 µg/mL (≈ 1.24 µM).

`CCn1cc(-c2cccc3ccccc23)c(C(c2ccc(Cl)cc2Cl)n2ccnc2)c1` (configuration not stated) displayed an MIC in the assay on Candida albicans [8] of 5.5 µg/mL (≈ 12.3 µM). The MIC50 in the assay with Candida albicans [9] turned out to be 4 µg/mL (≈ 8.96 µM). This molecule registered an MIC90 against Candida albicans [10] of 8 µg/mL (≈ 17.9 µM). In addition, the Ratio with Candida albicans [4] is given as 1.1.

With `COC(Cn1cc(-c2ccc(Cl)cc2)c(C(c2ccc(Cl)cc2Cl)n2ccnc2)c1)OC` (configuration not stated), in the assay with Candida albicans [11], the MIC amounted to 2.66 µg/mL (≈ 5.42 µM). For the same molecule, in the assay with Candida albicans [12], the MIC50 was 2 µg/mL (≈ 4.07 µM). In the assay on Candida albicans [13], the MIC90 turned out to be 4 µg/mL (≈ 8.15 µM). Also, in the assay on Candida albicans [4], the Ratio was found to be 0.48.

`C=CCn1cc(-c2ccc(Cl)cc2Cl)c(C(c2ccc(Cl)cc2Cl)n2ccnc2)c1` (configuration not stated) returned an MIC in the assay on Candida albicans [14] of 0.65 µg/mL (≈ 1.36 µM). In the assay on Candida albicans [15], the MIC50 came out at 0.25 µg/mL (≈ 0.524 µM). The MIC90 with Candida albicans [16] turned out to be 1 µg/mL (≈ 2.1 µM). For the same molecule, in the assay on Candida albicans [4], the Ratio was 0.12.

`Cn1cc(-c2ccccc2Cl)c(C(c2ccc(Cl)cc2Cl)n2ccnc2)c1` (configuration not stated) yielded an MIC in the assay with Candida albicans [17] of 1.71 µg/mL (≈ 4.1 µM). This molecule came in with an MIC50 with Candida albicans [18] of 2 µg/mL (≈ 4.8 µM). The molecule further gave an MIC90 in the assay with Candida albicans [19] of 2 µg/mL (≈ 4.8 µM). The Ratio with Candida albicans [4] was found to be 0.36.

As for `CCn1cc(-c2ccc(Cl)cc2)c(C(c2ccc(Cl)cc2Cl)n2ccnc2)c1` (configuration not stated), in the assay with Candida albicans [20], the minimum inhibitory concentration (MIC) worked out at 1.5 µg/mL (≈ 3.48 µM). Besides, the MIC50 against Candida albicans [21] came out at 2 µg/mL (≈ 4.64 µM). This molecule registered an MIC90 against Candida albicans [22] of 2 µg/mL (≈ 4.64 µM). Moreover, the Ratio in the assay on Candida albicans [4] worked out at 0.31.

`CCCn1cc(-c2ccc(Cl)cc2)c(C(c2ccc(Cl)cc2Cl)n2ccnc2)c1` (configuration not stated) gave a minimal inhibitory concentration (MIC) in the assay with Candida albicans [23] of 8.56 µg/mL (≈ 19.2 µM). Moreover, in the assay on Candida albicans [24], the MIC50 was determined as 1 µg/mL (≈ 2.25 µM). Moreover, in the assay on Candida albicans [25], the MIC90 was determined as 32 µg/mL (≈ 71.9 µM). In addition, the Ratio in the assay with Candida albicans [4] is 1.7.
